From article PMC6459016 (Journal of computer-aided molecular design, 2019)
pIC50: −log10 of the molar value.

target: T1, recombinant human GALK1 (Homo sapiens, UniProt P51570); experiment: GALK1 inhibition assay; format: biochemical; details: luminescence GALK1-ATP-depletion assay; ATP 35 μM, galactose 100 μM
Summary of the method: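 Recombinant human GALK1 was run in 1536-well format against test compound at 6 doses (3 nM – 57 μM). Reactions were started with ATP (35 μM) and galactose (100 μM), both near their K_M under these conditions. Remaining ATP was read by Kinase-Glo luminescence. Normalized concentration-response data were fitted to a four-parameter logistic to give IC50 and efficacy (maximal response).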

T1 sequence (P51570 whole entry): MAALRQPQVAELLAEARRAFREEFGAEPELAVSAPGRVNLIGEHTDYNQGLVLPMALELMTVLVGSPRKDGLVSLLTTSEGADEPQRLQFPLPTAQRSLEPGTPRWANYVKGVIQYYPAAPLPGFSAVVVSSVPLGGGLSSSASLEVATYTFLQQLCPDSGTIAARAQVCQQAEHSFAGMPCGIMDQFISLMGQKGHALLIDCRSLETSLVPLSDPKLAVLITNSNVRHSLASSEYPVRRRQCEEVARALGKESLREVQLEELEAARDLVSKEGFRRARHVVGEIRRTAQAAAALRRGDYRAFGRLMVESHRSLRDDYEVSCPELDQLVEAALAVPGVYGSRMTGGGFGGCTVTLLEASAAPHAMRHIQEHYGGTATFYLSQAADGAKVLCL

| SMILES | pIC50 |
| --- | --- |
| Cc1ccc(S(=O)(=O)Nc2cnccc2C(=O)Nc2nc(-c3ccccc3)cs2)cc1 [C2] | 4.85 |
| Cc1ccc(S(=O)(=O)Nc2cc(C(F)(F)F)ccc2C(=O)Nc2nc(-c3ccccc3)cs2)cc1 [C3] | 4.80 |
| Cc1ccc(S(=O)(=O)Nc2cc(Cl)c(Cl)cc2C(=O)Nc2nc(-c3ccccc3)cs2)cc1 [C4] | 4.65 |
| COc1ccc(-c2csc(NC(=O)c3ccccc3NS(=O)(=O)c3ccc(C)cc3)n2)cc1 [C5] | 4.95 |
| Cc1ccc(-c2csc(NC(=O)c3ccccc3NS(=O)(=O)c3ccc(C)cc3)n2)cc1 [C6] | 4.85 |
| Cc1ccccc1S(=O)(=O)Nc1cnccc1C(=O)Nc1nc(-c2ccccc2)cs1 [C7] | 4.95 |
| COc1ccc(S(=O)(=O)Nc2cnccc2C(=O)Nc2nc(-c3ccccc3)cs2)cc1 [C8] | 4.80 |
| O=C(Nc1nc(-c2ccccc2)cs1)c1ccncc1NS(=O)(=O)c1ccc(-c2ccccc2)cc1 [C9] | 4.75 |
| O=C(Nc1nc(-c2ccccc2)cs1)c1ccncc1NS(=O)(=O)c1ccc(N2CCCC2=O)cc1 [C10] | 4.35 |

same assay, conditions: maximal % inhibition at 57 μM compound

| SMILES | MR (maximal % inhibition) [%] |
| --- | --- |
| Cc1ccc(S(=O)(=O)Nc2cnccc2C(=O)Nc2nc(-c3ccccc3)cs2)cc1 [C2] | 83.5 |
| Cc1ccc(S(=O)(=O)Nc2cc(C(F)(F)F)ccc2C(=O)Nc2nc(-c3ccccc3)cs2)cc1 [C3] | 92.9 |
| Cc1ccc(S(=O)(=O)Nc2cc(Cl)c(Cl)cc2C(=O)Nc2nc(-c3ccccc3)cs2)cc1 [C4] | 89.3 |
| COc1ccc(-c2csc(NC(=O)c3ccccc3NS(=O)(=O)c3ccc(C)cc3)n2)cc1 [C5] | 75.9 |
| Cc1ccc(-c2csc(NC(=O)c3ccccc3NS(=O)(=O)c3ccc(C)cc3)n2)cc1 [C6] | 81.0 |
| Cc1ccccc1S(=O)(=O)Nc1cnccc1C(=O)Nc1nc(-c2ccccc2)cs1 [C7] | 90.3 |
| COc1ccc(S(=O)(=O)Nc2cnccc2C(=O)Nc2nc(-c3ccccc3)cs2)cc1 [C8] | 84.5 |
| O=C(Nc1nc(-c2ccccc2)cs1)c1ccncc1NS(=O)(=O)c1ccc(-c2ccccc2)cc1 [C9] | 88.5 |
| O=C(Nc1nc(-c2ccccc2)cs1)c1ccncc1NS(=O)(=O)c1ccc(N2CCCC2=O)cc1 [C10] | 62.5 |

tested on: not listed separately; experiment: Rat liver microsome stability; format: in vitro ADME; details: 37 °C, NADPH

| SMILES | Microsomal T1/2 [m] |
| --- | --- |
| Cc1ccc(S(=O)(=O)Nc2cnccc2C(=O)Nc2nc(-c3ccccc3)cs2)cc1 [C2] | 17.0 |
| Cc1ccc(S(=O)(=O)Nc2cc(C(F)(F)F)ccc2C(=O)Nc2nc(-c3ccccc3)cs2)cc1 [C3] | 15.0 |
| Cc1ccc(S(=O)(=O)Nc2cc(Cl)c(Cl)cc2C(=O)Nc2nc(-c3ccccc3)cs2)cc1 [C4] | 13.0 |
| COc1ccc(-c2csc(NC(=O)c3ccccc3NS(=O)(=O)c3ccc(C)cc3)n2)cc1 [C5] | 6.3 |
| Cc1ccc(-c2csc(NC(=O)c3ccccc3NS(=O)(=O)c3ccc(C)cc3)n2)cc1 [C6] | 2.6 |
| COc1ccc(S(=O)(=O)Nc2cnccc2C(=O)Nc2nc(-c3ccccc3)cs2)cc1 [C8] | 1.6 |
| O=C(Nc1nc(-c2ccccc2)cs1)c1ccncc1NS(=O)(=O)c1ccc(-c2ccccc2)cc1 [C9] | 2.0 |
| O=C(Nc1nc(-c2ccccc2)cs1)c1ccncc1NS(=O)(=O)c1ccc(N2CCCC2=O)cc1 [C10] | 1.6 |

tested on: not listed separately; experiment: Kinetic aqueous solubility; format: physicochemical; details: kinetic aqueous solubility in PBS 7.4 buffer from a 10 mM DMSO stock

| SMILES | Solubility [Ug/ml] |
| --- | --- |
| Cc1ccc(S(=O)(=O)Nc2cnccc2C(=O)Nc2nc(-c3ccccc3)cs2)cc1 [C2] | 9.4 |
| Cc1ccc(S(=O)(=O)Nc2cc(C(F)(F)F)ccc2C(=O)Nc2nc(-c3ccccc3)cs2)cc1 [C3] | < 1.0 |
| Cc1ccc(S(=O)(=O)Nc2cc(Cl)c(Cl)cc2C(=O)Nc2nc(-c3ccccc3)cs2)cc1 [C4] | <1.0 |
| COc1ccc(-c2csc(NC(=O)c3ccccc3NS(=O)(=O)c3ccc(C)cc3)n2)cc1 [C5] | < 1.0 |
| Cc1ccc(-c2csc(NC(=O)c3ccccc3NS(=O)(=O)c3ccc(C)cc3)n2)cc1 [C6] | < 1.0 |
| Cc1ccccc1S(=O)(=O)Nc1cnccc1C(=O)Nc1nc(-c2ccccc2)cs1 [C7] | 50.0 |
| COc1ccc(S(=O)(=O)Nc2cnccc2C(=O)Nc2nc(-c3ccccc3)cs2)cc1 [C8] | 54.1 |
| O=C(Nc1nc(-c2ccccc2)cs1)c1ccncc1NS(=O)(=O)c1ccc(-c2ccccc2)cc1 [C9] | < 1.0 |
| O=C(Nc1nc(-c2ccccc2)cs1)c1ccncc1NS(=O)(=O)c1ccc(N2CCCC2=O)cc1 [C10] | 57.0 |

tested on: not listed separately; experiment: Stirring double-sink PAMPA permeability; format: in vitro ADME; details: in-house at NCATS
Summary of the method: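 Effective permeability was measured by passive diffusion in a stirring double-sink PAMPA. Sample preparation, analysis and data processing were fully automated.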

| SMILES | Permeability [×10⁻⁶ cm/s] |
| --- | --- |
| Cc1ccc(S(=O)(=O)Nc2cnccc2C(=O)Nc2nc(-c3ccccc3)cs2)cc1 [C2] | 724.3 |
| Cc1ccc(S(=O)(=O)Nc2cc(C(F)(F)F)ccc2C(=O)Nc2nc(-c3ccccc3)cs2)cc1 [C3] | 82.2 |
| Cc1ccc(S(=O)(=O)Nc2cc(Cl)c(Cl)cc2C(=O)Nc2nc(-c3ccccc3)cs2)cc1 [C4] | < 5.0 |
| COc1ccc(-c2csc(NC(=O)c3ccccc3NS(=O)(=O)c3ccc(C)cc3)n2)cc1 [C5] | 30.1 |
| Cc1ccc(-c2csc(NC(=O)c3ccccc3NS(=O)(=O)c3ccc(C)cc3)n2)cc1 [C6] | 35.6 |
| Cc1ccccc1S(=O)(=O)Nc1cnccc1C(=O)Nc1nc(-c2ccccc2)cs1 [C7] | 1064.7 |
| COc1ccc(S(=O)(=O)Nc2cnccc2C(=O)Nc2nc(-c3ccccc3)cs2)cc1 [C8] | 674.5 |
| O=C(Nc1nc(-c2ccccc2)cs1)c1ccncc1NS(=O)(=O)c1ccc(-c2ccccc2)cc1 [C9] | < 1.0 |
| O=C(Nc1nc(-c2ccccc2)cs1)c1ccncc1NS(=O)(=O)c1ccc(N2CCCC2=O)cc1 [C10] | 313.5 |

target: T1, recombinant human GALK1; experiment: not given; details: GALK1; cited from earlier work

| SMILES | pIC50 |
| --- | --- |
| O=C1CCCC2=C1C(c1[nH]ncc1Cl)N=C(Nc1nc3ccccc3o1)N2 (stereo not shown) [NCGC00238624] | 5.33 |

same assay, conditions: with respect to ATP and galactose substrate; cited from earlier work

| SMILES | Mode of inhibition |
| --- | --- |
| O=C1CCCC2=C1C(c1[nH]ncc1Cl)N=C(Nc1nc3ccccc3o1)N2 (stereo not shown) [NCGC00238624] | competitive with respect to ATP and uncompetitive to galactose substrate |
